# Data: ChEMBL document CHEMBL5058577, “EUbOPEN Chemogenomics Library 2 (Multiplex)” (2022)
# Test system: Fibroblast
# Test: Multiplex assay against human fibroblast
# Type: toxicity, cell-based
# In short: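 Four dyes were applied at seeding to live cells: Hoechst33342, BioTracker Green Microtubule Cytoskeleton Dye, MitoTracker Red and Annexin V Alexa Fluor 680. Imaging after compound addition used a CQ1 microscope at 37°C and 5% CO2. CellPathfinder machine-learning gating then sorted cells into Hoechst high-intensity objects or normal cells, normal cells into healthy, pyknosed or fragmented nuclei, and pyknosed cells into mitotic or apoptotic, with tubulin, mitochondrial-mass and membrane-permeability phenotypes given as per cents of healthy-nucleus cells.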
# [1] = 12 h, 1 µM, compound concentration 1 uM, replicate 1
# [2] = 12 h, 1 µM, compound concentration 1 uM, replicate 2
# [3] = 12 h, 10 µM, compound concentration 10 uM, replicate 1
# [4] = 12 h, 10 µM, compound concentration 10 uM, replicate 2
# [5] = 24 h, 1 µM, compound concentration 1 uM, replicate 1
# [6] = 24 h, 1 µM, compound concentration 1 uM, replicate 2
# [7] = 24 h, 10 µM, compound concentration 10 uM, replicate 1
# [8] = 24 h, 10 µM, compound concentration 10 uM, replicate 2
# [9] = 48 h, 1 µM, compound concentration 1 uM, replicate 1
# [10] = 48 h, 1 µM, compound concentration 1 uM, replicate 2
# [11] = 48 h, 10 µM, compound concentration 10 uM, replicate 1
# [12] = 48 h, 10 µM, compound concentration 10 uM, replicate 2
compound,measurement,setting,value
COc1cc(C(=O)N(CCCc2ccccc2)Cc2ccc(CC(=O)O)cc2)cc(OC)c1C,Population Apoptotic (%),[1],63%
same,Population Fragmented Nuclei (%),[1],14%
same,Population Healthy Nuclei (%),[1],73%
same,Population Hoechst High Intensity Objects (%),[1],2%
same,Population Membrane Permeable-Phenotype (%),[1],0%
same,Population Mitochondria Different-Phenotype (%),[1],0%
same,Population Mitotic Cells (%),[1],36%
same,Population Normal (%),[1],97%
same,Population Pyknosed Nuclei (%),[1],12%
same,Population Tubulin-Different-Phenotype (%),[1],15%
same,Total Cell Count,[1],160
same,Population Apoptotic (%),[2],42%
same,Population Fragmented Nuclei (%),[2],37%
same,Population Healthy Nuclei (%),[2],45%
same,Population Hoechst High Intensity Objects (%),[2],4%
same,Population Membrane Permeable-Phenotype (%),[2],11%
same,Population Mitochondria Different-Phenotype (%),[2],5%
same,Population Mitotic Cells (%),[2],57%
same,Population Normal (%),[2],95%
same,Population Pyknosed Nuclei (%),[2],16%
same,Population Tubulin-Different-Phenotype (%),[2],36%
same,Total Cell Count,[2],176
same,Population Apoptotic (%),[3],41%
same,Population Fragmented Nuclei (%),[3],16%
same,Population Healthy Nuclei (%),[3],70%
same,Population Hoechst High Intensity Objects (%),[3],2%
same,Population Membrane Permeable-Phenotype (%),[3],0%
same,Population Mitochondria Different-Phenotype (%),[3],5%
same,Population Mitotic Cells (%),[3],58%
same,Population Normal (%),[3],97%
same,Population Pyknosed Nuclei (%),[3],12%
same,Population Tubulin-Different-Phenotype (%),[3],28%
same,Total Cell Count,[3],197
same,Population Apoptotic (%),[4],45%
same,Population Fragmented Nuclei (%),[4],25%
same,Population Healthy Nuclei (%),[4],61%
same,Population Hoechst High Intensity Objects (%),[4],4%
same,Population Membrane Permeable-Phenotype (%),[4],7%
same,Population Mitochondria Different-Phenotype (%),[4],4%
same,Population Mitotic Cells (%),[4],54%
same,Population Normal (%),[4],95%
same,Population Pyknosed Nuclei (%),[4],13%
same,Population Tubulin-Different-Phenotype (%),[4],47%
same,Total Cell Count,[4],181
same,Population Apoptotic (%),[5],68%
same,Population Fragmented Nuclei (%),[5],11%
same,Population Healthy Nuclei (%),[5],77%
same,Population Hoechst High Intensity Objects (%),[5],1%
same,Population Membrane Permeable-Phenotype (%),[5],0%
same,Population Mitochondria Different-Phenotype (%),[5],0%
same,Population Mitotic Cells (%),[5],31%
same,Population Normal (%),[5],98%
same,Population Pyknosed Nuclei (%),[5],10%
same,Population Tubulin-Different-Phenotype (%),[5],13%
same,Total Cell Count,[5],156
same,Population Apoptotic (%),[6],52%
same,Population Fragmented Nuclei (%),[6],44%
same,Population Healthy Nuclei (%),[6],41%
same,Population Hoechst High Intensity Objects (%),[6],4%
same,Population Membrane Permeable-Phenotype (%),[6],1%
same,Population Mitochondria Different-Phenotype (%),[6],6%
same,Population Mitotic Cells (%),[6],48%
same,Population Normal (%),[6],95%
same,Population Pyknosed Nuclei (%),[6],13%
same,Population Tubulin-Different-Phenotype (%),[6],28%
same,Total Cell Count,[6],189
same,Population Apoptotic (%),[7],55%
same,Population Fragmented Nuclei (%),[7],12%
same,Population Healthy Nuclei (%),[7],76%
same,Population Hoechst High Intensity Objects (%),[7],1%
same,Population Membrane Permeable-Phenotype (%),[7],1%
same,Population Mitochondria Different-Phenotype (%),[7],6%
same,Population Mitotic Cells (%),[7],45%
same,Population Normal (%),[7],98%
same,Population Pyknosed Nuclei (%),[7],10%
same,Population Tubulin-Different-Phenotype (%),[7],25%
same,Total Cell Count,[7],192
same,Population Apoptotic (%),[8],40%
same,Population Fragmented Nuclei (%),[8],25%
same,Population Healthy Nuclei (%),[8],61%
same,Population Hoechst High Intensity Objects (%),[8],4%
same,Population Membrane Permeable-Phenotype (%),[8],5%
same,Population Mitochondria Different-Phenotype (%),[8],0%
same,Population Mitotic Cells (%),[8],59%
same,Population Normal (%),[8],96%
same,Population Pyknosed Nuclei (%),[8],13%
same,Population Tubulin-Different-Phenotype (%),[8],41%
same,Total Cell Count,[8],175
same,Population Apoptotic (%),[9],90%
same,Population Fragmented Nuclei (%),[9],21%
same,Population Healthy Nuclei (%),[9],72%
same,Population Hoechst High Intensity Objects (%),[9],1%
same,Population Membrane Permeable-Phenotype (%),[9],0%
same,Population Mitochondria Different-Phenotype (%),[9],0%
same,Population Mitotic Cells (%),[9],10%
same,Population Normal (%),[9],98%
same,Population Pyknosed Nuclei (%),[9],6%
same,Population Tubulin-Different-Phenotype (%),[9],17%
same,Total Cell Count,[9],168
same,Population Apoptotic (%),[10],52%
same,Population Fragmented Nuclei (%),[10],50%
same,Population Healthy Nuclei (%),[10],41%
same,Population Hoechst High Intensity Objects (%),[10],2%
same,Population Membrane Permeable-Phenotype (%),[10],3%
same,Population Mitochondria Different-Phenotype (%),[10],9%
same,Population Mitotic Cells (%),[10],47%
same,Population Normal (%),[10],97%
same,Population Pyknosed Nuclei (%),[10],8%
same,Population Tubulin-Different-Phenotype (%),[10],40%
same,Total Cell Count,[10],211
same,Population Apoptotic (%),[11],77%
same,Population Fragmented Nuclei (%),[11],25%
same,Population Healthy Nuclei (%),[11],65%
same,Population Hoechst High Intensity Objects (%),[11],2%
same,Population Membrane Permeable-Phenotype (%),[11],1%
same,Population Mitochondria Different-Phenotype (%),[11],5%
same,Population Mitotic Cells (%),[11],22%
same,Population Normal (%),[11],97%
same,Population Pyknosed Nuclei (%),[11],9%
same,Population Tubulin-Different-Phenotype (%),[11],32%
same,Total Cell Count,[11],195
same,Population Apoptotic (%),[12],58%
same,Population Fragmented Nuclei (%),[12],38%
same,Population Healthy Nuclei (%),[12],54%
same,Population Hoechst High Intensity Objects (%),[12],5%
same,Population Membrane Permeable-Phenotype (%),[12],5%
same,Population Mitochondria Different-Phenotype (%),[12],3%
same,Population Mitotic Cells (%),[12],41%
same,Population Normal (%),[12],94%
same,Population Pyknosed Nuclei (%),[12],6%
same,Population Tubulin-Different-Phenotype (%),[12],46%
same,Total Cell Count,[12],187
Cc1ccccc1C(=O)Nc1ccc(C(=O)N2CCCC(N(C)C)c3ccccc32)cc1.Cl (stereo unspecified),Population Apoptotic (%),[1],52%
same,Population Fragmented Nuclei (%),[1],16%
same,Population Healthy Nuclei (%),[1],71%
same,Population Hoechst High Intensity Objects (%),[1],0%
same,Population Membrane Permeable-Phenotype (%),[1],0%
same,Population Mitochondria Different-Phenotype (%),[1],5%
same,Population Mitotic Cells (%),[1],47%
same,Population Normal (%),[1],100%
same,Population Pyknosed Nuclei (%),[1],12%
same,Population Tubulin-Different-Phenotype (%),[1],31%
same,Total Cell Count,[1],167
same,Population Apoptotic (%),[2],36%
same,Population Fragmented Nuclei (%),[2],22%
same,Population Healthy Nuclei (%),[2],55%
same,Population Hoechst High Intensity Objects (%),[2],1%
same,Population Membrane Permeable-Phenotype (%),[2],10%
same,Population Mitochondria Different-Phenotype (%),[2],3%
same,Population Mitotic Cells (%),[2],63%
same,Population Normal (%),[2],98%
same,Population Pyknosed Nuclei (%),[2],21%
same,Population Tubulin-Different-Phenotype (%),[2],45%
same,Total Cell Count,[2],155
same,Population Apoptotic (%),[3],58%
same,Population Fragmented Nuclei (%),[3],26%
same,Population Healthy Nuclei (%),[3],50%
same,Population Hoechst High Intensity Objects (%),[3],1%
same,Population Membrane Permeable-Phenotype (%),[3],1%
same,Population Mitochondria Different-Phenotype (%),[3],12%
same,Population Mitotic Cells (%),[3],41%
same,Population Normal (%),[3],98%
same,Population Pyknosed Nuclei (%),[3],22%
same,Population Tubulin-Different-Phenotype (%),[3],70%
same,Total Cell Count,[3],108
same,Population Apoptotic (%),[4],45%
same,Population Fragmented Nuclei (%),[4],29%
same,Population Healthy Nuclei (%),[4],47%
same,Population Hoechst High Intensity Objects (%),[4],4%
same,Population Membrane Permeable-Phenotype (%),[4],4%
same,Population Mitotic Cells (%),[4],54%
same,Population Normal (%),[4],95%
same,Population Pyknosed Nuclei (%),[4],23%
same,Population Tubulin-Different-Phenotype (%),[4],61%
same,Total Cell Count,[4],109
same,Population Apoptotic (%),[5],38%
same,Population Fragmented Nuclei (%),[5],15%
same,Population Healthy Nuclei (%),[5],76%
same,Population Hoechst High Intensity Objects (%),[5],1%
same,Population Membrane Permeable-Phenotype (%),[5],0%
same,Population Mitochondria Different-Phenotype (%),[5],8%
same,Population Mitotic Cells (%),[5],61%
same,Population Normal (%),[5],98%
same,Population Pyknosed Nuclei (%),[5],8%
same,Population Tubulin-Different-Phenotype (%),[5],30%
same,Total Cell Count,[5],160
same,Population Apoptotic (%),[6],43%
same,Population Fragmented Nuclei (%),[6],28%
same,Population Healthy Nuclei (%),[6],49%
same,Population Hoechst High Intensity Objects (%),[6],5%
same,Population Membrane Permeable-Phenotype (%),[6],8%
same,Population Mitochondria Different-Phenotype (%),[6],2%
same,Population Mitotic Cells (%),[6],56%
same,Population Normal (%),[6],94%
same,Population Pyknosed Nuclei (%),[6],21%
same,Population Tubulin-Different-Phenotype (%),[6],50%
same,Total Cell Count,[6],157
same,Population Apoptotic (%),[7],58%
same,Population Fragmented Nuclei (%),[7],30%
same,Population Healthy Nuclei (%),[7],58%
same,Population Hoechst High Intensity Objects (%),[7],1%
same,Population Membrane Permeable-Phenotype (%),[7],0%
same,Population Mitochondria Different-Phenotype (%),[7],12%
same,Population Mitotic Cells (%),[7],41%
same,Population Normal (%),[7],98%
same,Population Pyknosed Nuclei (%),[7],11%
same,Population Tubulin-Different-Phenotype (%),[7],68%
same,Total Cell Count,[7],111
same,Population Apoptotic (%),[8],57%
same,Population Fragmented Nuclei (%),[8],37%
same,Population Healthy Nuclei (%),[8],42%
same,Population Hoechst High Intensity Objects (%),[8],4%
same,Population Membrane Permeable-Phenotype (%),[8],9%
same,Population Mitochondria Different-Phenotype (%),[8],11%
same,Population Mitotic Cells (%),[8],42%
same,Population Normal (%),[8],95%
same,Population Pyknosed Nuclei (%),[8],20%
same,Population Tubulin-Different-Phenotype (%),[8],72%
same,Total Cell Count,[8],107
same,Population Apoptotic (%),[9],33%
same,Population Fragmented Nuclei (%),[9],13%
same,Population Healthy Nuclei (%),[9],79%
same,Population Hoechst High Intensity Objects (%),[9],3%
same,Population Membrane Permeable-Phenotype (%),[9],0%
same,Population Mitochondria Different-Phenotype (%),[9],4%
same,Population Mitotic Cells (%),[9],66%
same,Population Normal (%),[9],96%
same,Population Pyknosed Nuclei (%),[9],7%
same,Population Tubulin-Different-Phenotype (%),[9],28%
same,Total Cell Count,[9],158
same,Population Apoptotic (%),[10],53%
same,Population Fragmented Nuclei (%),[10],32%
same,Population Healthy Nuclei (%),[10],50%
same,Population Membrane Permeable-Phenotype (%),[10],8%
same,Population Mitochondria Different-Phenotype (%),[10],5%
same,Population Mitotic Cells (%),[10],46%
same,Population Pyknosed Nuclei (%),[10],17%
same,Population Tubulin-Different-Phenotype (%),[10],54%
same,Total Cell Count,[10],155
same,Population Apoptotic (%),[11],91%
same,Population Fragmented Nuclei (%),[11],24%
same,Population Healthy Nuclei (%),[11],60%
same,Population Hoechst High Intensity Objects (%),[11],7%
same,Population Membrane Permeable-Phenotype (%),[11],0%
same,Population Mitochondria Different-Phenotype (%),[11],12%
same,Population Mitotic Cells (%),[11],8%
same,Population Normal (%),[11],92%
same,Population Pyknosed Nuclei (%),[11],14%
same,Population Tubulin-Different-Phenotype (%),[11],51%
same,Total Cell Count,[11],88
same,Population Apoptotic (%),[12],73%
same,Population Fragmented Nuclei (%),[12],43%
same,Population Healthy Nuclei (%),[12],43%
same,Population Hoechst High Intensity Objects (%),[12],3%
same,Population Membrane Permeable-Phenotype (%),[12],8%
same,Population Mitochondria Different-Phenotype (%),[12],14%
same,Population Mitotic Cells (%),[12],26%
same,Population Normal (%),[12],96%
same,Population Pyknosed Nuclei (%),[12],13%
same,Population Tubulin-Different-Phenotype (%),[12],70%
same,Total Cell Count,[12],113
